Assay results published in ChEMBL document CHEMBL5674883, “The Heterochromatin Landscape in Migrating Cells and the Importance of H3K27me3 for Associated Transcriptome Alterations” (Cells, 2018).

Columns and labels:
Assay type in all cases: cell-based
[1] = molecular target: T1, RNA polymerase II (Mus musculus) (UniProt P08775+Q8CFI7+P97760+A0A3Q4L2S8+Q80UW8+P61219+P62488+Q923G2+P60898+O08740+Q63871+P62876); experiment: Inhibition of RNA polymerase II in mouse B16-F1 migrating cells assessed as fold change in Mastl-RNA stability at 0.1 mM measured by ChIP-seq analysis relative to control cells
[2] = molecular target: T1, RNA polymerase II (Mus musculus); experiment: Inhibition of RNA polymerase II in mouse B16-F1 migrating cells assessed as fold change in Gria4-RNA stability at 0.1 mM measured by ChIP-seq analysis relative to control cells
[3] = molecular target: T1, RNA polymerase II (Mus musculus); experiment: Inhibition of RNA polymerase II in mouse B16-F1 migrating cells assessed as fold change in Rpl7-RNA stability at 0.1 mM measured by […] analysis relative to control cells
[4] = molecular target: T1, RNA polymerase II (Mus musculus); experiment: Inhibition of RNA polymerase II in mouse B16-F1 migrating cells assessed as fold change in Calu-RNA stability at 0.1 mM measured by […] analysis relative to control cells
[5] = molecular target: T1, RNA polymerase II (Mus musculus); experiment: Inhibition of RNA polymerase II in mouse B16-F1 migrating cells assessed as fold change in Higd1a-RNA stability at 0.1 mM measured by ChIP-seq analysis relative to control cells
[6] = molecular target: T1, RNA polymerase II (Mus musculus); experiment: Inhibition of RNA polymerase II in mouse B16-F1 migrating cells assessed as fold change in Rps15-RNA stability at 0.1 mM measured by […] analysis relative to control cells
[7] = molecular target: T1, RNA polymerase II (Mus musculus); experiment: Inhibition of RNA polymerase II in mouse B16-F1 migrating cells assessed as fold change in Larp4-RNA stability at 0.1 mM measured by ChIP-seq analysis relative to control cells
[8] = molecular target: T1, RNA polymerase II (Mus musculus); experiment: Inhibition of RNA polymerase II in mouse B16-F1 migrating cells assessed as fold change in Zcchc10-RNA stability at 0.1 mM measured by […] analysis relative to control cells
[9] = molecular target: T1, RNA polymerase II (Mus musculus); experiment: Inhibition of RNA polymerase II in mouse B16-F1 migrating cells assessed as fold change in Alkbh2-RNA stability at 0.1 mM measured by […] analysis relative to control cells
[10] = molecular target: Histone-lysine N-methyltransferase EZH2 (Mus musculus) (UniProt Q61188); experiment: Inhibition of EZH2 in mouse B16-F1 migrating cells assessed as fold change in H3K27me3-buffered regulated Ccdc18-mRNA expression at 3 uM measured by […] analysis relative to control cells
Chain of Histone-lysine N-methyltransferase EZH2 (Mus musculus) (Q61188 whole entry): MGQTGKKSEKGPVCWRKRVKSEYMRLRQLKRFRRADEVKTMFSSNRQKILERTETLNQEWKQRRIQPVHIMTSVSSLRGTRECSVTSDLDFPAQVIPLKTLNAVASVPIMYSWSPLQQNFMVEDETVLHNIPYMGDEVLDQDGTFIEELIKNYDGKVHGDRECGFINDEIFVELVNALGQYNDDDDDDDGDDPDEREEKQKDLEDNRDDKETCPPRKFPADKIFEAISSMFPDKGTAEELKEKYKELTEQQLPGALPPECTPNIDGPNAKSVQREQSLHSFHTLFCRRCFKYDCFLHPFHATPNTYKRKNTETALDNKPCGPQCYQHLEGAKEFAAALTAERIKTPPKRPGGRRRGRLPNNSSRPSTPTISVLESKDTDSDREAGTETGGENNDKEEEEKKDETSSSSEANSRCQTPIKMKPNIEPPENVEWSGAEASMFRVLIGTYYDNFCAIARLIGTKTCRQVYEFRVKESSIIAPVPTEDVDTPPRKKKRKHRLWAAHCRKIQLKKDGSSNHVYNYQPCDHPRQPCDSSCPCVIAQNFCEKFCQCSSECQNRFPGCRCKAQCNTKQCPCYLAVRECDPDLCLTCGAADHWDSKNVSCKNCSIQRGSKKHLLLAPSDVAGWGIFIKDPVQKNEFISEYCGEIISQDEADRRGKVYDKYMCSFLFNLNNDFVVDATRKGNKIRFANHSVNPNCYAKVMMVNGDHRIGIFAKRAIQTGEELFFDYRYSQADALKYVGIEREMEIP
In short: (§1)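 Confluent B16-F1 cells on fibronectin-coated plates, cultured at 37 °C and 7% CO2, were scratched at multiple sites to induce migration. They were then held 3 h in growth medium containing 3 µM GSK343, with the inhibitor added 3 h before lysis. Unscratched cells served as controls. Poly A mRNA was analysed by RNA-seq (n=3 GSK343, n=5 controls). Linear models removed batch effects, and buffered genes were those altered only under GSK343 (FDR <0.05, fold change >1.3).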

[11] = molecular target: Histone-lysine N-methyltransferase EZH2 (Mus musculus) (UniProt Q61188); experiment: Inhibition of EZH2 in mouse B16-F1 migrating cells assessed as fold change in H3K27me3-independent regulated Fosl2-mRNA expression at 3 uM measured by […] analysis relative to control cells
In short: (§2)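 Confluent B16-F1 cells on fibronectin-coated plates were scratched at multiple sites, washed once with DMEM and left to migrate 3 h in growth medium (37 °C, 7% CO2); unscratched cells served as control. GSK343 (3 µM) was added 3 h before lysis. Poly A mRNA was sequenced (RNA-seq), with 5 replicates for untreated and 3 for treated cells. Differential expression was called by linear model with batch correction, at FDR <0.05 and fold change ≥1.3.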

[12] = molecular target: Histone-lysine N-methyltransferase EZH2 (Mus musculus) (UniProt Q61188); experiment: Inhibition of EZH2 in mouse B16-F1 migrating cells assessed as fold change in H3K27me3-buffered regulated Snhg5-mRNA expression at 3 uM measured by […] analysis relative to control cells; in short: as §2
[13] = molecular target: Histone-lysine N-methyltransferase EZH2 (Mus musculus) (UniProt Q61188); experiment: Inhibition of EZH2 in mouse B16-F1 migrating cells assessed as fold change in H3K27me3-buffered regulated Ndufv3-mRNA expression at 3 uM measured by […] analysis relative to control cells; in short: as §1
[14] = molecular target: Histone-lysine N-methyltransferase EZH2 (Mus musculus) (UniProt Q61188); experiment: Inhibition of EZH2 in mouse B16-F1 migrating cells assessed as fold change in H3K27me3-dependent regulated Ccno-mRNA expression at 3 uM measured by ChIP-seq analysis relative to control cells; in short: as §2
[15] = molecular target: Histone-lysine N-methyltransferase EZH2 (Mus musculus) (UniProt Q61188); experiment: Inhibition of EZH2 in mouse B16-F1 migrating cells assessed as fold change in H3K27me3-independent regulated Tmem179-mRNA expression at 3 uM measured by […] analysis relative to control cells; in short: as §2
[16] = molecular target: Histone-lysine N-methyltransferase EZH2 (Mus musculus) (UniProt Q61188); experiment: Inhibition of EZH2 in mouse B16-F1 migrating cells assessed as fold change in H3K27me3-buffered regulated Cntrob-mRNA expression at 3 uM measured by […] analysis relative to control cells; in short: as §1
[17] = molecular target: Histone-lysine N-methyltransferase EZH2 (Mus musculus) (UniProt Q61188); experiment: Inhibition of EZH2 in mouse B16-F1 migrating cells assessed as fold change in H3K27me3-buffered regulated Pde4d-mRNA expression at 3 uM measured by ChIP-seq analysis relative to control cells; in short: as §1
[18] = molecular target: Histone-lysine N-methyltransferase EZH2 (Mus musculus) (UniProt Q61188); experiment: Inhibition of EZH2 in mouse B16-F1 migrating cells assessed as fold change in H3K27me3-independent regulated Skil-mRNA expression at 3 uM measured by […] analysis relative to control cells; in short: as §2
[19] = molecular target: Histone-lysine N-methyltransferase EZH2 (Mus musculus) (UniProt Q61188); experiment: Inhibition of EZH2 in mouse B16-F1 migrating cells assessed as fold change in H3K27me3-dependent regulated Gm43909-mRNA expression at 3 uM measured by […] analysis relative to control cells; in short: as §2
[20] = molecular target: Histone-lysine N-methyltransferase EZH2 (Mus musculus) (UniProt Q61188); experiment: Inhibition of EZH2 in mouse B16-F1 migrating cells assessed as fold change in H3K27me3-buffered regulated Ankrd26-mRNA expression at 3 uM measured by […] analysis relative to control cells; in short: as §1
[21] = molecular target: Histone-lysine N-methyltransferase EZH2 (Mus musculus) (UniProt Q61188); experiment: Inhibition of EZH2 in mouse B16-F1 migrating cells assessed as fold change in H3K27me3-buffered regulated Zc3h7a-mRNA expression at 3 uM measured by […] analysis relative to control cells; in short: as §2
[22] = molecular target: Histone-lysine N-methyltransferase EZH2 (Mus musculus) (UniProt Q61188); experiment: Inhibition of EZH2 in mouse B16-F1 migrating cells assessed as fold change in H3K27me3-independent regulated Pwwp2b-mRNA expression at 3 uM measured by […] analysis relative to control cells; in short: as §2
[23] = molecular target: Histone-lysine N-methyltransferase EZH2 (Mus musculus) (UniProt Q61188); experiment: Inhibition of EZH2 in mouse B16-F1 migrating cells assessed as fold change in H3K27me3-buffered regulated Hunk-mRNA expression at 3 uM measured by […] analysis relative to control cells; in short: as §1
[24] = molecular target: Histone-lysine N-methyltransferase EZH2 (Mus musculus) (UniProt Q61188); experiment: Inhibition of EZH2 in mouse B16-F1 migrating cells assessed as fold change in H3K27me3-independent regulated Cep152-mRNA expression at 3 uM measured by ChIP-seq analysis relative to control cells; in short: as §2
[25] = molecular target: Histone-lysine N-methyltransferase EZH2 (Mus musculus) (UniProt Q61188); experiment: Inhibition of EZH2 in mouse B16-F1 migrating cells assessed as fold change in H3K27me3-dependent regulated Id1-mRNA expression at 3 uM measured by […] analysis relative to control cells; in short: as §2
[26] = molecular target: Histone-lysine N-methyltransferase EZH2 (Mus musculus) (UniProt Q61188); experiment: Inhibition of EZH2 in mouse B16-F1 migrating cells assessed as fold change in H3K27me3-buffered regulated Gm28989-mRNA expression at 3 uM measured by […] analysis relative to control cells; in short: as §1

**Q.** Which log2FC [1] does the source give for OC[C@H]1O[C@@H](n2cnc3cc(Cl)c(Cl)cc32)[C@H](O)[C@@H]1O here?
**A.** The log2FC was -0.74.

**Q.** And the log2FC [2]?
**A.** Its log2FC is -0.5.

**Q.** And the log2FC [3]?
**A.** Its log2FC is 0.41.

**Q.** What about the log2FC [4] of the same compound?
**A.** The log2FC was -0.47.

**Q.** And the log2FC [5]?
**A.** The log2FC was 0.77.

**Q.** And the log2FC [6]?
**A.** The log2FC was 0.53.

**Q.** And the log2FC [7]?
**A.** Its log2FC is -0.9.

**Q.** What about the log2FC [8] of the same compound?
**A.** Its log2FC is -0.7.

**Q.** And the log2FC [9]?
**A.** The log2FC was 0.66.

**Q.** Which results are given for CCCc1cc(C)[nH]c(=O)c1CNC(=O)c1cc(-c2ccnc(N3CCN(C)CC3)c2)cc2c1cnn2C(C)C?
**A.** log2FC [10]: -0.87; log2FC [11]: 0.7; log2FC [12]: -0.89; log2FC [13]: 0.38; log2FC [14]: 1.02; log2FC [15]: 1.1; log2FC [16]: -0.42; log2FC [17]: 0.75; log2FC [18]: 0.42; log2FC [19]: -0.39; log2FC [20]: -0.47; log2FC [21]: -0.42; log2FC [22]: 0.46; log2FC [23]: -0.5; log2FC [24]: -0.48; log2FC [25]: 0.16; log2FC [26]: 1.08
